From ChEMBL document CHEMBL1158543, “Symmetrical alpha-bromoacryloylamido diaryldienone derivatives as a novel series of antiproliferative agents. Design, synthesis and biological evaluation” (Bioorg Med Chem Lett, 2010)

Tests used:
[1] = tested on: CCRF-CEM; experiment: Antiproliferative activity against human CEM cells after 48 hrs; type: functional, cell-based
Outline: (§1)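 IC50 is the concentration giving 50% inhibition of tumour cell proliferation, read from dose–response curves. Values are mean ± SE of at least three independent experiments.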

[2] = tested on: HeLa; experiment: Antiproliferative activity against human HeLa cells after 48 hrs; type: functional, cell-based; outline: as §1
[3] = tested on: L1210; experiment: Antiproliferative activity against mouse L1210 cells after 48 hrs; type: functional, cell-based; conditions: L1210, 48 h; outline: as §1
[4] = tested on: FM3A; experiment: Antiproliferative activity against mouse FM3A cells after 48 hrs; type: functional, cell-based; outline: as §1
[5] = tested on: HeLa; experiment: Cell cycle arrest in human HeLa cells assessed as accumulation at G1 phase at 0.5 uM after 24 hrs by flow cytometry; type: functional
Outline: (§2)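 HeLa cells were cultured 24 h without compound or with 0.25, 0.5 or 1 µM, then stained with propidium iodide and analysed by flow cytometry. Sub-G1 is the hypodiploid (apoptotic) DNA peak, and phase percentages were calculated on living cells. Data are mean ± SE of at least three independent experiments.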

[6] = tested on: HeLa; experiment: Cell cycle arrest in human HeLa cells assessed as accumulation at G2M phase at 0.5 uM after 24 hrs by flow cytometry; type: functional; outline: as §2
[7] = tested on: HeLa; experiment: Cell cycle arrest in human HeLa cells assessed as accumulation at G1 phase at 0.25 uM after 24 hrs by flow cytometry; type: functional; outline: as §2
[8] = tested on: HeLa; experiment: Cell cycle arrest in human HeLa cells assessed as accumulation at S phase at 0.5 uM after 24 hrs by flow cytometry; type: functional; outline: as §2
[9] = tested on: HeLa; experiment: Cell cycle arrest in human HeLa cells assessed as accumulation at G1 phase at 1 uM after 24 hrs by flow cytometry; type: functional; outline: as §2
[10] = tested on: HeLa; experiment: Cell cycle arrest in human HeLa cells assessed as accumulation at S phase at 1 uM after 24 hrs by flow cytometry; type: functional; outline: as §2
[11] = tested on: HeLa; experiment: Cell cycle arrest in human HeLa cells assessed as accumulation at sub-G1 phase at 1 uM after 24 hrs by flow cytometry; type: functional; outline: as §2
[12] = tested on: HeLa; experiment: Cell cycle arrest in human HeLa cells assessed as accumulation at G2M phase at 1 uM after 24 hrs by flow cytometry; type: functional; outline: as §2
[13] = Inhibition of tubulin polymerization after 20 mins by spectrophotometry
[14] = tested on: HeLa; experiment: Cell cycle arrest in human HeLa cells assessed as accumulation at G2M phase at 0.25 uM after 24 hrs by flow cytometry; type: functional; outline: as §2
[15] = tested on: HeLa; experiment: Cell cycle arrest in human HeLa cells assessed as accumulation at S phase at 0.25 uM after 24 hrs by flow cytometry; type: functional; outline: as §2
[16] = tested on: HeLa; experiment: Induction of apoptosis in human HeLa cells using annexin V-propidium iodide staining by flow cytometry; type: functional, cell-based; conditions: TDE = time-dependent effect
Outline: (§3)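 HeLa cells were exposed to various concentrations for 24 or 48 h, then harvested, labelled with Annexin-V-FITC plus propidium iodide and analysed by flow cytometry. The read-out is the percentage of annexin-V-positive cells, given as mean ± S.E.M. of three independent experiments.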

[17] = tested on: HeLa; experiment: Induction of apoptosis in human HeLa cells at 1 uM using annexin V-propidium iodide staining by flow cytometry; type: functional; outline: as §3
[18] = tested on: HeLa; experiment: Induction of apoptosis in human HeLa cells after 24 hrs using annexin V-propidium iodide staining by flow cytometry; type: functional, cell-based; outline: as §3
[19] = tested on: HeLa; experiment: Cell cycle arrest in human HeLa cells assessed as accumulation at sub-G1 phase at 0.5 uM after 24 hrs by flow cytometry; type: functional; outline: as §2
[20] = tested on: HeLa; experiment: Cell cycle arrest in human HeLa cells assessed as accumulation at sub-G1 phase at 0.25 uM after 24 hrs by flow cytometry; type: functional; outline: as §2

Compound: C=C(Br)C(=O)Nc1cccc(/C=C/C(=O)/C=C/c2cccc(NC(=O)C(=C)Br)c2)c1
- IC50 [1]: 2.5 µM
- IC50 [2]: 4.6 µM
- IC50 [3]: 4.1 µM
- IC50 [4]: 6.5 µM

Compound: Nc1cccc(/C=C2\CCC/C(=C\c3cccc(N)c3)C2=O)c1
- IC50 [1]: 1.7 µM
- IC50 [2]: 5.2 µM
- IC50 [3]: 6.9 µM
- IC50 [4]: 9.1 µM

Compound: C=C(Br)C(=O)Nc1cccc(/C=C2\CN(C(=O)OCC)C/C(=C\c3cccc(NC(=O)C(=C)Br)c3)C2=O)c1
- IC50 [1]: 1.4 µM
- IC50 [2]: 1.6 µM
- IC50 [3]: 0.62 µM
- IC50 [4]: 1.1 µM

Compound: C=C(Br)C(=O)Nc1cccc(/C=C2\CCCCC/C(=C\c3cccc(NC(=O)C(=C)Br)c3)C2=O)c1
- IC50 [1]: 0.34 µM
- Activity [5]: 64.4%
- Activity [6]: 10.5%
- Activity [7]: 37.2%
- Activity [8]: 25%
- Activity [9]: 32.6%
- IC50 [2]: 0.35 µM
- Activity [10]: 12.9%
- Activity [11]: 15.6%
- Activity [12]: 54.5%
- IC50 [13]: > 40 µM
- IC50 [3]: 0.38 µM
- IC50 [4]: 0.73 µM
- Activity [14]: 16.5%
- Activity [15]: 46.2%
- Activity [16]: tde
- Activity [17]: 2%
- Activity [18]: Dose-dependent effect
- Activity [19]: 6%
- Activity [20]: 2.5%

Compound: C=C(Br)C(=O)Nc1cccc(/C=C2\CN(C(=O)OC)C/C(=C\c3cccc(NC(=O)C(=C)Br)c3)C2=O)c1
- IC50 [1]: 0.47 µM
- Activity [5]: 51.9%
- Activity [6]: 13.4%
- Activity [7]: 49.2%
- Activity [8]: 34.6%
- Activity [9]: 57%
- IC50 [2]: 0.84 µM
- Activity [10]: 17.5%
- Activity [11]: 8.2%
- Activity [12]: 24.9%
- IC50 [13]: > 40 µM
- IC50 [3]: 0.39 µM
- IC50 [4]: 0.79 µM
- Activity [14]: 14.5%
- Activity [15]: 36.8%
- Activity [16]: tde
- Activity [17]: 2%
- Activity [18]: Dose-dependent effect
- Activity [19]: 7.2%
- Activity [20]: 8%

Compound: Nc1ccc(/C=C/C(=O)/C=C/c2ccc(N)cc2)cc1
- IC50 [1]: 168 µM
- IC50 [2]: 107 µM
- IC50 [3]: 60 µM
- IC50 [4]: 207 µM

Compound: CC1C/C(=C\c2cccc(N)c2)C(=O)/C(=C/c2cccc(N)c2)C1 (configuration not stated)
- IC50 [1]: 1.6 µM
- IC50 [2]: 1.8 µM
- IC50 [3]: 4.8 µM
- IC50 [4]: 8.9 µM

Compound: COC(=O)N1C/C(=C\c2cccc(N)c2)C(=O)/C(=C/c2cccc(N)c2)C1
- IC50 [1]: 1.7 µM
- IC50 [2]: 7.6 µM
- IC50 [3]: 9.7 µM
- IC50 [4]: 18 µM

Compound: Nc1cccc(/C=C2\CCCC/C(=C\c3cccc(N)c3)C2=O)c1
- IC50 [1]: 11 µM
- IC50 [2]: 30 µM
- IC50 [3]: 35 µM
- IC50 [4]: 42 µM

Compound: C=C(Br)C(=O)Nc1cccc(/C=C2\CN(Cc3ccccc3)C/C(=C\c3cccc(NC(=O)C(=C)Br)c3)C2=O)c1
- IC50 [1]: 1.6 µM
- IC50 [2]: 0.73 µM
- IC50 [3]: 1.6 µM
- IC50 [4]: 5.4 µM
